Measured values from ChEMBL document CHEMBL4130384, “Design, synthesis and biological evaluation of novel 2-methoxyestradiol analogs as dual selective estrogen receptor modulators (SERMs) and antiangiogenic agents” (Eur J Med Chem, 2017).
Activity calls are given as the source filed them. The calls are words filed in the database; no cut-off is given here.

These compounds were tested on Ishikawa (assay: Antiproliferative activity against human Ishikawa cells after 48 hrs by MTT assay). Conditions: not given.
Format: functional, cell-based
Outline: (§1)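 Cells grown in RPMI1640 with 10% FBS and penicillin/streptomycin at 37 °C, 5% CO2. Seeded at 1 × 10^5/mL, grown 24 h, then exposed to compound at 1 × 10^-4 to 1 × 10^-7 mol/L for 48 h. Controls received medium with 1% DMSO. MTT 4 h, formazan dissolved in DMSO, absorbance at 490 nm; IC50 derived.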
Compound `COCOc1ccc2c(c1)CC[C@@H]1[C@@H]2[C@H](OC(=O)c2ccc(NC(=O)CN(C)C)cc2)C[C@]2(C)[C@@H](OCOC)CC[C@@H]12` has an IC50 of 28.5 µM. Work on `COc1cc2c(cc1OC)[C@@H]1[C@@H](CC2)[C@@H]2CC[C@H](OC)[C@@]2(C)C[C@H]1OC(=O)c1ccc(NC(=O)CN(C)C)cc1` yielded an IC50 of 6.32 µM. For `CN1CCN(CC(=O)Nc2ccc(C(=O)O[C@@H]3C[C@]4(C)[C@@H](O)CC[C@H]4[C@@H]4CCc5cc(O)ccc5[C@H]43)cc2)CC1`, the IC50 was 9.66 µM.

The compounds below were run on PC-3 (assay: Antiproliferative activity against human PC3 cells after 48 hrs by MTT assay). Conditions: PC-3, 48 h.
Format: functional, cell-based
Outline: as §1
Work on `COCOc1ccc2c(c1)CC[C@@H]1[C@@H]2[C@H](OC(=O)c2ccc(NC(=O)CN(C)C)cc2)C[C@]2(C)[C@@H](OCOC)CC[C@@H]12` yielded an IC50 of 17.6 µM. Compound `COc1cc2c(cc1OC)[C@@H]1[C@@H](CC2)[C@@H]2CC[C@H](OC)[C@@]2(C)C[C@H]1OC(=O)c1ccc(NC(=O)CN(C)C)cc1` has an IC50 of 8.94 µM. Compound `CN1CCN(CC(=O)Nc2ccc(C(=O)O[C@@H]3C[C@]4(C)[C@@H](O)CC[C@H]4[C@@H]4CCc5cc(O)ccc5[C@H]43)cc2)CC1` has an IC50 of 19.4 µM.

What follows are compounds tested on MCF7 (assay: Antiproliferative activity against human MCF7 cells after 48 hrs by MTT assay). Conditions: MCF7, 48 h.
Format: functional, cell-based
Outline: as §1
`COCOc1ccc2c(c1)CC[C@@H]1[C@@H]2[C@H](OC(=O)c2ccc(NC(=O)CN(C)C)cc2)C[C@]2(C)[C@@H](OCOC)CC[C@@H]12` showed an IC50 of 28 µM. With `COc1cc2c(cc1OC)[C@@H]1[C@@H](CC2)[C@@H]2CC[C@H](OC)[C@@]2(C)C[C@H]1OC(=O)c1ccc(NC(=O)CN(C)C)cc1` the IC50 was 28.2 µM. `CN1CCN(CC(=O)Nc2ccc(C(=O)O[C@@H]3C[C@]4(C)[C@@H](O)CC[C@H]4[C@@H]4CCc5cc(O)ccc5[C@H]43)cc2)CC1` showed an IC50 of 29.6 µM.

These compounds were tested on HepG2 (assay: Antiproliferative activity against human HepG2 cells after 48 hrs by MTT assay). Conditions: HepG2, 48 h.
Format: functional, cell-based
Outline: as §1
`COCOc1ccc2c(c1)CC[C@@H]1[C@@H]2[C@H](OC(=O)c2ccc(NC(=O)CN(C)C)cc2)C[C@]2(C)[C@@H](OCOC)CC[C@@H]12` was tested, and the IC50 was 23.5 µM. Work on `COc1cc2c(cc1OC)[C@@H]1[C@@H](CC2)[C@@H]2CC[C@H](OC)[C@@]2(C)C[C@H]1OC(=O)c1ccc(NC(=O)CN(C)C)cc1` yielded an IC50 of 1.78 µM. For `CN1CCN(CC(=O)Nc2ccc(C(=O)O[C@@H]3C[C@]4(C)[C@@H](O)CC[C@H]4[C@@H]4CCc5cc(O)ccc5[C@H]43)cc2)CC1`, the IC50 was 15.1 µM.

Each compound was assayed on HUVEC (assay: Antiproliferative activity against HUVEC after 48 hrs by MTT assay). Conditions: Homo sapiens.
Format: functional, cell-based
Outline: as §1
Work on `COCOc1ccc2c(c1)CC[C@@H]1[C@@H]2[C@H](OC(=O)c2ccc(NC(=O)CN(C)C)cc2)C[C@]2(C)[C@@H](OCOC)CC[C@@H]12` yielded an IC50 of 17.7 µM. Work on `COc1cc2c(cc1OC)[C@@H]1[C@@H](CC2)[C@@H]2CC[C@H](OC)[C@@]2(C)C[C@H]1OC(=O)c1ccc(NC(=O)CN(C)C)cc1` yielded an IC50 of 5.88 µM. `CN1CCN(CC(=O)Nc2ccc(C(=O)O[C@@H]3C[C@]4(C)[C@@H](O)CC[C@H]4[C@@H]4CCc5cc(O)ccc5[C@H]43)cc2)CC1` showed an IC50 of 37 µM.

These compounds were tested on Ishikawa (assay: Antiproliferative activity against human Ishikawa cells assessed as suppression of proliferation at 10 uM after 48 hrs by MTT assay relative to control). Conditions: not given.
Format: functional
With `COCOc1ccc2c(c1)CC[C@@H]1[C@@H]2[C@H](OC(=O)c2ccc(NC(=O)CN(C)C)cc2)C[C@]2(C)[C@@H](OCOC)CC[C@@H]12` the Activity was “Active”. For `COc1cc2c(cc1OC)[C@@H]1[C@@H](CC2)[C@@H]2CC[C@H](OC)[C@@]2(C)C[C@H]1OC(=O)c1ccc(NC(=O)CN(C)C)cc1`, the Activity was “Active”. With `CN1CCN(CC(=O)Nc2ccc(C(=O)O[C@@H]3C[C@]4(C)[C@@H](O)CC[C@H]4[C@@H]4CCc5cc(O)ccc5[C@H]43)cc2)CC1` the Activity was “Active”.
